The list is not random: actives were taken first. Their share in the collection is about 1.5%.
CXCR6 inh: CXCR6 (human) receptor inhibition. inhibition, % at 20 µM. 0.36% of 360,000 active. CHO-K1 PathHunter CXCR6 beta-arrestin, luminescence. O00574; in the data active = inhibition above about 34%, passing the limit was not always enough;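 also: antagonist mode with CXCL16 agonist at 10 nM final; 0% = 10 nM CXCL16 with DMSO and 100% = unstimulated wells without agonist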
CCR6 antagonist: antagonists of human CCR6 receptor | P51684 | CHO-K1 CCR6 PathHunter beta-arrestin, luminescence, CCL20-stimulated | inhibition, % at 20 µM | 0.49% of 340,000 active;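 active = compounds whose inhibition of the agonist-driven luminescence signal at 20 µM reaches about 50%, limit read from the data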;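 also: cells stimulated with CCL20 at 14 nM final; plate controls were DMSO with CCL20 for no effect and DMSO without agonist for full effect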
Target sequence (P51684 whole entry, looked up): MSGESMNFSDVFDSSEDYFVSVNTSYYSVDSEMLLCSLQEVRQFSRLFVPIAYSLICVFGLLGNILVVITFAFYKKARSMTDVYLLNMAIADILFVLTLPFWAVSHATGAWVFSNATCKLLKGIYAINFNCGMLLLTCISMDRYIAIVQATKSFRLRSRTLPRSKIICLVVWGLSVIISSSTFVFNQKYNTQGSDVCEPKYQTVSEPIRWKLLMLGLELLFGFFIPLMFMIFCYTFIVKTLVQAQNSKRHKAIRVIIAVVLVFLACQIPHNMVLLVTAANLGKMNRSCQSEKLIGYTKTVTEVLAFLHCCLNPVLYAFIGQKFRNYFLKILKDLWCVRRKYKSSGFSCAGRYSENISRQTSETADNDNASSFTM
EBI2 block: blocks human EBI2 receptor beta-arrestin signaling | EBI2 beta-arrestin recruitment, luminescence, 7a,25-OHC stimulated | inhibition, % at 5 µM | 0.81% of 360,000 active | AID 651636 | P32249; in the data active = inhibition above about 38%;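 also: enzyme fragment complementation signal reports receptor beta-arrestin coupling in cells; 0% = agonist plus DMSO wells and 100% = wells without agonist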
APJ antagonist: blocks the human apelin receptor APJ; P35414; CHO-K1 APJ beta-arrestin complementation, luminescence; inhibition, % at 20 µM; 0.32% of 330,000 active; AID 2521;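 active = inhibition above about 40% at 20 µM, limit read from the data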;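 also: cells challenged with 10 nM apelin-13 agonist together with compound; plate controls were apelin-13 plus DMSO wells for no effect and DMSO wells lacking apelin-13 for full effect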
APJ ag: activates the human apelin receptor APJ. CHO-K1 APJ PathHunter beta-arrestin, luminescence; 0% DMSO wells, 100% apelin. activation, % at 20 µM. 0.11% of 330,000 active. P35414;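 active = activation more than six SD over the plate average, tested at 20 µM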;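 also: 0% = DMSO alone and 100% = apelin-13 at 10 nM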
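Material: engineered CHO-K1 APJ arrestin reporter cells; amount: 1000 CHO-K1 reporter cells seeded per well; incubation: compound stimulation 90 min at 25 °C, detection 60 min; signal: luminescent beta-gal fragment complementation, chemiluminescent substrate; read-out basis: APJ agonist activity; controls: DMSO-only wells as negative, 10 nM Apelin-13 as positive control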
EBI2 antag conf: confirmation of human EBI2 receptor antagonists; EBI2 beta-arrestin luminescence, 7a,25-OHC antagonism; 29% of 2,400 active; inhibition, % at 5 µM; shares compounds with EBI2 block;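 active = inhibition of at least 50%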
EBI2 agonist: counter-screen for EBI2 antagonists: EBI2 agonist activity; 2,400 tested, under 10 active; AID 652000; EBI2-expressing cells, agonist mode, luminescence, 60 min; 0% vehicle, 100% 7α,25-dihydroxycholesterol control; activation, % at 5 µM; shares compounds with EBI2 block;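 active = activation of at least 50%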
bGal counter: beta-galactosidase inhibition counter-screen; shares compounds with EBI2 block; purified beta-galactosidase, luminescent Galacton Star, 15 min; inhibition, % at 5 µM; 1% of 2,400 active; AID 652176;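 active = replicate-average signal at least 3 plate SD below neutral wells, shown as high inhibition, flagging enzyme-inhibiting false positives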;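 also: 0% = DMSO wells with enzyme and 100% = wells lacking enzyme; higher means stronger loss of beta-gal luminescence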
Numbers without * were called inactive; x = no result shown.

SMILES	CXCR6 inh	CCR6 antagonist	EBI2 block	APJ antagonist	APJ ag	EBI2 antag conf	EBI2 agonist	bGal counter
O=C1C=C(c2cccc(Br)c2)C[C@@H](c2ccc(Cl)cc2)C1	-10	19	46*	7	-4	13	0	-13
N#Cc1cc(-c2ccccc2)nc(NN)n1	18	35	9	15	-7	x	x	x
CCOC(=O)c1c(NC(=O)CN2CCCc3ccccc32)sc(C(C)=O)c1C	-14	-29	-2	-5	-3	x	x	x
O=C(COc1ccc(Br)cc1F)NC1CC1	-2	7	-7	3	-2	x	x	x
O=C1C=C(Nc2ccc(Cl)cc2)CC(c2ccc(Cl)cc2)C1 (centres undefined)	-6	19	81*	18	-4	82*	1	-1
CCOC(=O)c1ccccc1NC(=O)CN1C(=O)NC(C)(CCc2ccccc2)C1=O (centres undefined)	2	15	-2	2	-3	x	x	x
COc1ccccc1C(NC(=O)C1CCN(CCOc2ccc3ccccc3c2)CC1)c1ccccn1 (centres undefined)	16	x	45*	x	x	18	0	8
COCCCN1C(=O)c2ccc(C(=O)Nc3ccccc3OC)cc2C1=O	-2	1	8	13	1	x	x	x
COC(=O)[C@@]1(Cc2ccc(OC)cc2)[C@H]2c3cc(C(=O)N4CCCC4)n(CCc4ccc(OC)c(Br)c4)c3C[C@H]2CN1C(=O)c1ccccc1	15	x	44*	x	x	5	-1	-13
O=C(CCCN1C(=O)/C(=C/c2cccs2)SC1=S)NNC(=O)c1ccc(F)cc1	14	19	63*	15	-3	19	-2	-11
CCCCNC(=O)CSc1nc2ccc(Nc3nc(N4CCOCC4)nc(N4CCOCC4)n3)cc2s1	1	10	33	-9	-2	x	x	x
Cc1coc2c(C)c3oc(=O)c(CCC(=O)NCCC(=O)O)c(C)c3cc12	4	6	2	10	-4	x	x	x
COc1ccc(Cc2nnc(Nc3ccccc3)s2)cc1Br	-12	4	35*	3	-1	19	0	9
O=C(O)c1cccc(NC(=O)c2ccc3c(c2)C(=O)N(Cc2ccco2)C3=O)c1	0	12	-6	6	-2	x	x	x
COc1cc(F)c(C2=CC(=O)C[C@H](c3ccc(Cl)cc3)C2)cc1F	10	6	58*	4	-3	44	0	3
CCN1/C(=C2\C(=O)N(C)C(=S)N2C)C=Cc2ccccc21	4	12	-4	20	-5	x	x	x
O=C(c1ccc(Cl)cc1)C1CCN(C(=O)c2ccccc2)CC1	-3	3	21	-10	0	x	x	x
CCOC(=O)N1CCN(C(=O)CNC2CCCCCCC2)CC1	3	13	45*	9	-5	11	0	4
O=C(Nc1cccc(F)c1)c1cc(S(=O)(=O)N2CCOCC2)cs1	-2	1	8	5	1	x	x	x
O=C(/C=C/c1cccc([N+](=O)[O-])c1)N1CCN(Cc2ccc3c(c2)OCO3)CC1	-11	0	50*	6	3	31	1	0
COc1cc(C2Nc3ccc4ncccc4c3C3=C2C(=O)CCC3)cc(OC)c1OC (centres undefined)	-14	7	7	-4	-2	x	x	x
CCOC(=O)/C=C/C(=O)Nc1cc(S(=O)(=O)Nc2ccc(OC)cc2)ccc1N1CCOCC1	-2	10	75*	-51	8	72*	1	11
CC1CCCC(CC(=O)O)(CC(=O)O)C1 (centres undefined)	-3	7	-10	10	-1	x	x	x
COc1ccc(Nc2nc(N3CCCC3)c3ccccc3n2)cc1	3	-7	-16	1	10	x	x	x
Cc1ccc2c(c1)cc(C(=O)N1CCN(c3ccccn3)CC1)n2C	14	9	47*	9	-3	34	-2	-9
SMILES	CXCR6 inh	CCR6 antagonist	EBI2 block	APJ antagonist	APJ ag	EBI2 antag conf	EBI2 agonist	bGal counter
Cc1ccccc1C(=O)NC1CCN(CC(=O)Nc2ccc(Br)cc2)CC1	0	9	13	19	-2	x	x	x
Cc1nc2ccc(NC(=O)c3ccc(Cl)c([N+](=O)[O-])c3)cc2s1	1	3	5	-15	-2	x	x	x
CCOc1ccc(N2CC(NS(=O)(=O)c3cccnc3)CC2=O)cc1 (centres undefined)	-5	9	-4	2	-7	x	x	x
COc1ccc(NC(=S)NN(C)C(=S)Nc2ccc(OC)cc2)cc1	2	6	67*	-27	-2	24	0	0
COc1cccc(OCCNc2cc(N3CCOCC3)ccc2[N+](=O)[O-])c1	12	13	44*	13	-3	33	0	-3
Cc1cc(C)c(S(=O)(=O)N2CCN(C(=O)c3ccc(-n4nc(C)c(Cl)c4C)cc3)CC2)c(C)c1	3	4	94*	x	x	68*	0	-11
CC1CC(C)CN(S(=O)(=O)c2ccc3c(c2)CCN3C(=O)C2CC2)C1 (centres undefined)	1	11	8	14	7	x	x	x
CC1=C/C(=N\NC(=S)Nc2cccnc2)CC(C)(C)C1	11	46	39*	x	x	78*	-2	-9
CCCCC[C@@H](C)N1C[C@@H](COCc2ccccc2)Oc2cc(N3CC[C@@H](O)C3)ccc2S1(=O)=O	11	x	45*	x	x	21	-2	-11
COC(=O)c1ccc(OC)c(CSc2nnc(COc3ccc(OC)cc3)o2)c1	4	21	49*	3	-1	45	0	-1
Cc1ccc2oc(=O)c3cnn(CC(=O)N4CCN(c5ccccc5)CC4)c3c2c1	8	24	23	11	4	x	x	x
COc1ccc(CC(=O)N2CCN(c3ccccn3)CC2)cc1	10	1	1	-11	-2	x	x	x
COc1ccc(NC(=O)c2ccc3c(c2)C(=O)N(CC2CCCO2)C3=O)cc1 (centres undefined)	-5	0	80*	9	1	50	1	7
c1ccc(N(c2ccccc2)c2nc(N3CCCC3)nc(-n3ccnc3)n2)cc1	9	34	40*	27	-4	38	3	1
CC(=O)N1CCOc2ccc(S(=O)(=O)N3CCC(C(=O)NCc4ccc(F)cc4)CC3)cc21	-2	-12	69*	22	3	56*	2	-13

Screens as filed in PubChem BioAssay.
